Measured values: ChEMBL document CHEMBL4627265, “Optimization of 8-oxoadenines with toll-like-receptor 7 and 8 activity” (Bioorg Med Chem Lett, 2020)
Activity calls are given as the source filed them. The rule behind the calls is not given here.

Columns and labels:
Format in all cases: cell-based
[1] = target: T1, Toll-like receptor 8 (Homo sapiens) (UniProt Q9NR97); test: Agonist activity at TLR8 in human PBMC assessed as TNFalpha level
T1 sequence (whole entry): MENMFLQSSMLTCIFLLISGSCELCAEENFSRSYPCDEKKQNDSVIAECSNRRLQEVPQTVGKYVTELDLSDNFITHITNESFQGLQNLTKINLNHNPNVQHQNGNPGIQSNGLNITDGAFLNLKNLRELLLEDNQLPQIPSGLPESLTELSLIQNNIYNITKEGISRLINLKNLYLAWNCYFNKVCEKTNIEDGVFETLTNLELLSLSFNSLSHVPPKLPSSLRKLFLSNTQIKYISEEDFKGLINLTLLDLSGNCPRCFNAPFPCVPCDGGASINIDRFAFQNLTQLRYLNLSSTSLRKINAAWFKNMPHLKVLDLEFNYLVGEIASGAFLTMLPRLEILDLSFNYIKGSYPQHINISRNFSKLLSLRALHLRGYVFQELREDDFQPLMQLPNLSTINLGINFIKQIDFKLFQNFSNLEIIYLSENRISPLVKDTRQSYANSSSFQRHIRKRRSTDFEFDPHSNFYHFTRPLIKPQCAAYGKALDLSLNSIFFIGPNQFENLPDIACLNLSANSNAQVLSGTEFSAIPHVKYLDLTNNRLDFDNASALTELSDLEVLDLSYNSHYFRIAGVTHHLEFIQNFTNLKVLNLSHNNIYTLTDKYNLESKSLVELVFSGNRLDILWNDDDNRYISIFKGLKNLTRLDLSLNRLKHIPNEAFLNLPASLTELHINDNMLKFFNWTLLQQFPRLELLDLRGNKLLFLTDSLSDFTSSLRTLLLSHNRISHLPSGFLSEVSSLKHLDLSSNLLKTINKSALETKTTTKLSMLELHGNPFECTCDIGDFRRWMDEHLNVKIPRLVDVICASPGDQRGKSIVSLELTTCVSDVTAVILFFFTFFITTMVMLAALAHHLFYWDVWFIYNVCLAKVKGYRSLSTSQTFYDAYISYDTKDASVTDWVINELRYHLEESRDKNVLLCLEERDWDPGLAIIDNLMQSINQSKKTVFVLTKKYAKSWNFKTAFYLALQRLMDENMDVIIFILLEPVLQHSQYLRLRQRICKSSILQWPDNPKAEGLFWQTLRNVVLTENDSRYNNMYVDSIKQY
How it was run: (§1)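 TNFα secretion by hPBMCs across a μM dose range; MEC = lowest dose tested inducing cytokine, PC = dose giving highest level, PL = peak level at 10 μM. Data representative of one of three independent donors.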

[2] = target: T2, Toll-like receptor 7 (Homo sapiens) (UniProt Q9NYK1); test: Agonist activity at TLR7 in human PBMC assessed as induction of plasmacytoid dendritic cell maturation by measuring CD80 level at 0.1 uM after 6 hrs by flow cytometry
T2 sequence (whole entry): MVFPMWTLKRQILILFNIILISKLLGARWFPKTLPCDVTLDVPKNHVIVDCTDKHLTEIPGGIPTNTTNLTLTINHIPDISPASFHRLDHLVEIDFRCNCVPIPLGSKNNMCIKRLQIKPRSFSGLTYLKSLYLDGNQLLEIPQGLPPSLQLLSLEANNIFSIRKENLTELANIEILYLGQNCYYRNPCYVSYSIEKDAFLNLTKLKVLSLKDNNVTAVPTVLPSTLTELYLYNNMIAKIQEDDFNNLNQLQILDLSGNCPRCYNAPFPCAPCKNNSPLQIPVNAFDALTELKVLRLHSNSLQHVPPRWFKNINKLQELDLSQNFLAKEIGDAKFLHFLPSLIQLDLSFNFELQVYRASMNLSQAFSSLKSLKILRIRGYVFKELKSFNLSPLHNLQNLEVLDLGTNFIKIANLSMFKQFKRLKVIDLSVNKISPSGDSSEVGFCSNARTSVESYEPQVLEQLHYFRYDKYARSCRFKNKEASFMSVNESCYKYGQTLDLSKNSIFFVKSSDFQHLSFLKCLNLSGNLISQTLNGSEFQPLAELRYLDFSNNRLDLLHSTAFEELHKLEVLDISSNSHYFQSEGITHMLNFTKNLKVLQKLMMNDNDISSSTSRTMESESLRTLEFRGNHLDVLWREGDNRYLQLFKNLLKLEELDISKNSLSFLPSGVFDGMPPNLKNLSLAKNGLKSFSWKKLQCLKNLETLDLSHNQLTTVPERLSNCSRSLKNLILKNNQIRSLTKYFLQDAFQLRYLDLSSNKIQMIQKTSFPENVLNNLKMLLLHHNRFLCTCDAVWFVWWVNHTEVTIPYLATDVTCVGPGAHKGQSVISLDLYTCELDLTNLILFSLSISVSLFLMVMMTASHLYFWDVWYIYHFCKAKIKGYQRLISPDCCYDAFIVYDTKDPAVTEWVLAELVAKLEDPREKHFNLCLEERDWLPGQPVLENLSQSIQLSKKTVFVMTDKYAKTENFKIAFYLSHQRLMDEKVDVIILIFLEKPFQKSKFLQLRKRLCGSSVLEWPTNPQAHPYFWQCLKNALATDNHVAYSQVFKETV
How it was run: (§2)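 hPBMCs stimulated 6 h at a single 0.1 μM dose; HLA-DR, MHC-I, CD80 and CD86 on mDCs and pDCs measured by flow cytometry, expressed as fold change versus unstimulated cells. Mean ± SD of three independent experiments in three different donors.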

[3] = target: T1, Toll-like receptor 8 (Homo sapiens); test: Agonist activity at TLR8 in human PBMC assessed as TNFalpha level at 10 uM; how it was run: as §1
[4] = target: T1, Toll-like receptor 8 (Homo sapiens); test: Agonist activity at TLR8 in human PBMC assessed as induction of myeloid dendritic cell maturation by measuring HLA-DR level at 0.1 uM after 6 hrs by flow cytometry; how it was run: as §2
[5] = target: TLR7 and TLR8 (Homo sapiens) (UniProt Q9NYK1+Q9NR97); test: Agonist activity at TLR7/TLR8 in human PBMC assessed as IFN alpha level
How it was run: (§3)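 IFNα secretion by hPBMCs across a μM dose range; MEC = lowest dose tested inducing cytokine, PC = dose giving highest level, PL = peak level at 10 μM. Data representative of one of three independent donors.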

Toll-like receptor 7 = target: T3, Toll-like receptor 7 (Homo sapiens, UniProt Q9NYK1); test: Agonist activity at human TLR7 expressed in HEK293 cells assessed as induction of NFKappaB activity after 24 hrs by SEAP reporter gene assay
T3 sequence (Q9NYK1 whole entry): T2 sequence (whole entry)
How it was run: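 HEK293 cells stably transfected with hTLR7 or hTLR8 plus an NFκB-driven SEAP reporter, treated 24 h with compound over a μM range; SEAP secretion read out. EC50 as mean ± SD of three (TLR7) or four (TLR8) independent experiments.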

[6] = target: T2, Toll-like receptor 7 (Homo sapiens); test: Agonist activity at TLR7 in human PBMC assessed as induction of plasmacytoid dendritic cell maturation by measuring increase in HLA-DR level at 0.1 uM after 6 hrs by flow cytometry relative to control; how it was run: as §2
[7] = target: T2, Toll-like receptor 7 (Homo sapiens); test: Agonist activity at TLR7 in human PBMC assessed as induction of plasmacytoid dendritic cell maturation by measuring CD86 level at 0.1 uM after 6 hrs by flow cytometry; how it was run: as §2
[8] = target: T2, Toll-like receptor 7 (Homo sapiens); test: Agonist activity at TLR7 in human PBMC assessed as IFNalpha stimulation at 10 uM; how it was run: as §3
[9] = target: T1, Toll-like receptor 8 (Homo sapiens); test: Agonist activity at TLR8 in human PBMC assessed as induction of myeloid dendritic cell maturation by measuring CD86 level at 0.1 uM after 6 hrs by flow cytometry; how it was run: as §2
[10] = target: T2, Toll-like receptor 7 (Homo sapiens); test: Agonist activity at TLR7 in human PBMC assessed as induction of plasmacytoid dendritic cell maturation by measuring increase in MHC-1 level at 0.1 uM after 6 hrs by flow cytometry relative to control; how it was run: as §2
[11] = target: T2, Toll-like receptor 7 (Homo sapiens); test: Agonist activity at TLR7 in human PBMC assessed as induction of plasmacytoid dendritic cell maturation by measuring increase in CD86 level at 0.1 uM after 6 hrs by flow cytometry relative to control; how it was run: as §2
[12] = target: Toll-like receptor 3 (Homo sapiens) (UniProt O15455); test: Agonist activity at human TLR3 expressed in HEK293 cells by SEAP reporter gene assay
Sequence of Toll-like receptor 3 (Homo sapiens) (O15455 whole entry): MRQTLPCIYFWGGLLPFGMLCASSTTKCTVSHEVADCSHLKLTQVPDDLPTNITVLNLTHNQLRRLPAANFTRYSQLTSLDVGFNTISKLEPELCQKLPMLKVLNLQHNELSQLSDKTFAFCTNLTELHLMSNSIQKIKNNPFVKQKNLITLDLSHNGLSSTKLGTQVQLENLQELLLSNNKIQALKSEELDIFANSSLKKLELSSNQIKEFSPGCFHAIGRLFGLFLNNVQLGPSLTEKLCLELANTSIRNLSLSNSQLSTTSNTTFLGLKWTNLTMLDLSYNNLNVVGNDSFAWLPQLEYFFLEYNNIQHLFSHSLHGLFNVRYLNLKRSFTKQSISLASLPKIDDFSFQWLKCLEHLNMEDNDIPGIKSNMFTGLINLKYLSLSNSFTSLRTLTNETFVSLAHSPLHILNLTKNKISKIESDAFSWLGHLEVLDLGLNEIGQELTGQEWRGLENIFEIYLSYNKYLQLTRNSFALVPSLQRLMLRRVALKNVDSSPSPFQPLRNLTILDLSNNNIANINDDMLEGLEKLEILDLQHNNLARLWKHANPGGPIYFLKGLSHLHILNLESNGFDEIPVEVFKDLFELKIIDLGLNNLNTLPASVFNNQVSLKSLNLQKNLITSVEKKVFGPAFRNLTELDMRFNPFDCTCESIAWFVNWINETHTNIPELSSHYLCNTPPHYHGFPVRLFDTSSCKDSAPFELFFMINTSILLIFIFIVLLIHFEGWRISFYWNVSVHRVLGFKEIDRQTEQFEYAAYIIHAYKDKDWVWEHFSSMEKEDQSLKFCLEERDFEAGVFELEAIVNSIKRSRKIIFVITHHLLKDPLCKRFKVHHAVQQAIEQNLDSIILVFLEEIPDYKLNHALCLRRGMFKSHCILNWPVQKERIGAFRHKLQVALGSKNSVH

[13] = target: T2, Toll-like receptor 7 (Homo sapiens); test: Agonist activity at TLR7 in human PBMC assessed as induction of plasmacytoid dendritic cell maturation by measuring MHC-1 level at 0.1 uM after 6 hrs by flow cytometry; how it was run: as §2
[14] = target: T2, Toll-like receptor 7 (Homo sapiens); test: Agonist activity at TLR7 in human PBMC assessed as induction of plasmacytoid dendritic cell maturation by measuring HLA-DR level at 0.1 uM after 6 hrs by flow cytometry; how it was run: as §2
[15] = target: T4, Toll-like receptor 9 (Homo sapiens) (UniProt Q9NR96); test: Agonist activity at human TLR9 expressed in HEK293 cells by SEAP reporter gene assay
T4 sequence (whole entry): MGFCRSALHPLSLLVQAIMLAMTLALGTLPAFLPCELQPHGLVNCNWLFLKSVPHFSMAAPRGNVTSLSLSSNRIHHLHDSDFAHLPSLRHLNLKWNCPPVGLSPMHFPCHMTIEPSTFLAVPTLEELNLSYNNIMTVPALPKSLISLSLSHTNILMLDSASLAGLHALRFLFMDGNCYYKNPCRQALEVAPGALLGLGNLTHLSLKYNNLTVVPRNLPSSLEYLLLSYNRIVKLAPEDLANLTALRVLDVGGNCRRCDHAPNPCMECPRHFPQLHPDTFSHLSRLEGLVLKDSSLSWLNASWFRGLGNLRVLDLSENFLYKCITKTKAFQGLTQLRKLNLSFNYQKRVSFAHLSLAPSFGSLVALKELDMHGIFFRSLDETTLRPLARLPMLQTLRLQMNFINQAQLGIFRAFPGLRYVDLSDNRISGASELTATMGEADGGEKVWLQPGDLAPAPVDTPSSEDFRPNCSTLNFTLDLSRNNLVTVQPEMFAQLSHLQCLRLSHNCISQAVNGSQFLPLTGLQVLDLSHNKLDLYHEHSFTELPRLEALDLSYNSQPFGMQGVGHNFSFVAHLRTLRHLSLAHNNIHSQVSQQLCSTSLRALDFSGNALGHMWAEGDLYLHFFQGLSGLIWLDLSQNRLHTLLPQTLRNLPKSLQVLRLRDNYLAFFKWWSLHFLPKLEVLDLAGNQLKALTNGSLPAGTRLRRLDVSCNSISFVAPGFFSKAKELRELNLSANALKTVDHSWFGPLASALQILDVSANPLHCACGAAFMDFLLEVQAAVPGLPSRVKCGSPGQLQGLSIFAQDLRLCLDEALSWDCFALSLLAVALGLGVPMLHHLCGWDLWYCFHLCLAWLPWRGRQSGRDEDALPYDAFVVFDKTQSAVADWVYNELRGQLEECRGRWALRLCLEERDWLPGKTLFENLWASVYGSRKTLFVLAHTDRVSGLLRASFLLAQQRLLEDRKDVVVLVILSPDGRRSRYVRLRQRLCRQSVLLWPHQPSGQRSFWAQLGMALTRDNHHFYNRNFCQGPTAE

[16] = target: T1, Toll-like receptor 8 (Homo sapiens); test: Agonist activity at TLR8 in human PBMC assessed as induction of myeloid dendritic cell maturation by measuring increase in CD86 level at 0.1 uM after 6 hrs by flow cytometry relative to control; how it was run: as §2
[17] = target: T1, Toll-like receptor 8 (Homo sapiens); test: Agonist activity at TLR8 in human PBMC assessed as induction of myeloid dendritic cell maturation by measuring increase in MHC-1 level at 0.1 uM after 6 hrs by flow cytometry relative to control; how it was run: as §2

| Compound | MEC [1] [µM] | Activity [2] | Activity [3] [pg/mL] | Activity [4] | ECmax [5] [µM] | MEC [5] [µM] | EC50 (Toll-like receptor 7) [µM] | fold change (FC) [6] | Activity [7] | Activity [8] [pg/mL] | Activity [9] | fold change (FC) [10] | fold change (FC) [11] | Activity [12] | Activity [13] | Activity [14] | Activity [15] | fold change (FC) [16] | fold change (FC) [17] |
| --- | --- | --- | --- | --- | --- | --- | --- | --- | --- | --- | --- | --- | --- | --- | --- | --- | --- | --- | --- |
| CCCCOc1nc(N)c2[nH]c(=O)n(CC3CCN(CCO)CC3)c2n1 | 10 | inactive | 2740 | inactive | 0.4 | 0.4 | 23.1 | 1.5 to 1.7 | inactive | 4730 | inactive | 1.5 to 1.7 | 1.7 to 2.3 |  |  |  |  |  |  |
| COCCOc1nc(N)c2[nH]c(=O)n(CC3CCNCC3)c2n1 |  | inactive |  |  |  |  | > 500 |  | inactive | 2240 |  |  |  | inactive | inactive | inactive | inactive |  |  |
| CCOCc1nc2c(N)nc3ccccc3c2n1CC(C)(C)O | 2 |  |  |  | 10 | 0.08 |  |  |  | 1410 |  |  |  |  |  |  |  | 1.9 | 1.4 |

Now from value to compound:

| MEC [1] [µM] | Activity [2] | Activity [3] [pg/mL] | Activity [4] | ECmax [5] [µM] | MEC [5] [µM] | EC50 (Toll-like receptor 7) [µM] | fold change (FC) [6] | Activity [7] | Activity [8] [pg/mL] | Activity [9] | fold change (FC) [10] | fold change (FC) [11] | Activity [12] | Activity [13] | Activity [14] | Activity [15] | fold change (FC) [16] | fold change (FC) [17] | Compound |
| --- | --- | --- | --- | --- | --- | --- | --- | --- | --- | --- | --- | --- | --- | --- | --- | --- | --- | --- | --- |
|  |  |  |  |  |  | 6.71 |  |  | 4420 |  |  |  |  |  |  |  |  |  | CCC[C@H](C)Oc1nc(N)c2[nH]c(=O)n(CC3CCN(CCN)CC3)c2n1 |
|  | inactive |  |  |  |  | 30 | 1.5 to 1.7 | inactive | 3040 |  | 1.5 to 1.7 | 1.7 to 2.3 |  |  |  |  |  |  | CCCCOc1nc(N)c2[nH]c(=O)n(CC3CCN(CCN)CC3)c2n1 |
|  |  |  |  |  |  | 2.68 | 1.2 to 2.4 |  | 5470 |  | 1.2 to 2.4 | 2 | inactive |  |  | inactive |  |  | CCC[C@H](C)Oc1nc(N)c2[nH]c(=O)n(CC3CCNCC3)c2n1 |
